Experimental data: ChEMBL document CHEMBL4665630, “Synthesis and biological evaluation of anthraquinone derivatives as allosteric phosphoglycerate mutase 1 inhibitors for cancer treatment” (Eur J Med Chem, 2019)
Values belong to the compound of their own block, whether it stands above or below them. Calls of active or inactive are those of the source. No cut-off for these calls is given here.

Tests used:
NCI-H1299 [1] = assay: Antiproliferative activity against human H1299 cells assessed as reduction in cell viability measured after 72 hrs by MTT assay; assay type: functional, cell-based; details: NCI-H1299, 72 h
In short: (§1)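 Cells grown in RPMI-1640 (H1299, PC9) or F-12K (A549) with 10% FBS and penicillin/streptomycin; 2000 H1299 or A549 or 1000 PC9 cells per well, attached 24 h, exposed to inhibitor 72 h; MTT 0.5 mg/mL for 4 h, absorbance at 570 nm; mean ± s.d., n=3.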

[2] = target: Phosphoglycerate mutase 1 (Homo sapiens, UniProt P18669); assay: Inhibition of human recombinant PGAM1 by measuring decrease in OD by enzyme based assay
Chain of Phosphoglycerate mutase 1 (P18669 whole entry): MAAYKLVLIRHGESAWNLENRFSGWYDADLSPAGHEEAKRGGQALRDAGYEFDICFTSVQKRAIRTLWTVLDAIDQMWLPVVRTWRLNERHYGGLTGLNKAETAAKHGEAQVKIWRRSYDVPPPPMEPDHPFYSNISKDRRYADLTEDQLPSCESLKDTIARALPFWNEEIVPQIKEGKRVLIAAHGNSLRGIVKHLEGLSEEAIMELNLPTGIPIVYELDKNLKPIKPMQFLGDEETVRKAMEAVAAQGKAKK
In short: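 C-terminal His6-tagged PGAM1, Ni-NTA purified, 4.6 nM, preincubated with inhibitor in DMSO; coupled enolase/pyruvate kinase M2/LDH system in 100 mM Tris-HCl, 100 mM KCl, 5 mM MgCl2, 1 mM ADP, 0.2 mM NADH, 4 mM 3PG; NADH loss read at 340 nm. Counter-screen without PGAM1 using 4 mM 2PG. Mean ± s.d., n=3.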

PC-9 = assay: Antiproliferative activity against human PC-9 cells assessed as reduction in cell viability measured after 72 hrs by MTT assay; assay type: functional, cell-based; details: PC-9, 72 h; in short: as §1
A549 = assay: Antiproliferative activity against human A549 cells assessed as reduction in cell viability measured after 72 hrs by MTT assay; assay type: functional, cell-based; details: A549, 72 h; in short: as §1
[3] = Toxicity in nude mouse xenografted with human NCI-H1299 cells assessed as body weight loss at 100 mg/kg, ip qd upto 8 days; details: in vivo, 192 h
[4] = Apparent oral clearance in ICR mouse at 100 mg/kg, ip measured upto 24 hrs by LC-MS analysis; assay type: ADME, organism-based; details: in vivo
In short: (§2)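 Male ICR mice, single intraperitoneal 100 mg/kg in 7% DMSO/7% Cremophor EL/86% PBS; heparinised blood at 0.25, 0.5, 1, 2, 4, 6, 10, 24 h; plasma extracted with methanol, quantified by HPLC against a standard curve (water/methanol with 0.1% TFA gradient); n = 3 animals per time point.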

NCI-H1299 [5] = assay: Inhibition of anaerobic glycolysis in human NCI-H1299 cells assessed as decrease in extracellular acidification rate at 10 to 20 uM pretreated for 12 hrs in presence of glucose/2-DG and oligomycin by seahorse XF96 extracellular flux analyzer assay; details: dose microM 10-20, time 12 h
[6] = target: 5'-AMP-activated protein kinase catalytic subunit alpha-2 (Homo sapiens) (UniProt P54646); assay: Activation of AMPK in human H1299 cells assessed as increase in AMPK phosphorylation at 10 to 20 uM by Western blot analysis; assay type: cell-based; details: NCI-H1299, filed as activator, dose microM 10-20
Chain of 5'-AMP-activated protein kinase catalytic subunit alpha-2 (Homo sapiens) (P54646 whole entry, looked up): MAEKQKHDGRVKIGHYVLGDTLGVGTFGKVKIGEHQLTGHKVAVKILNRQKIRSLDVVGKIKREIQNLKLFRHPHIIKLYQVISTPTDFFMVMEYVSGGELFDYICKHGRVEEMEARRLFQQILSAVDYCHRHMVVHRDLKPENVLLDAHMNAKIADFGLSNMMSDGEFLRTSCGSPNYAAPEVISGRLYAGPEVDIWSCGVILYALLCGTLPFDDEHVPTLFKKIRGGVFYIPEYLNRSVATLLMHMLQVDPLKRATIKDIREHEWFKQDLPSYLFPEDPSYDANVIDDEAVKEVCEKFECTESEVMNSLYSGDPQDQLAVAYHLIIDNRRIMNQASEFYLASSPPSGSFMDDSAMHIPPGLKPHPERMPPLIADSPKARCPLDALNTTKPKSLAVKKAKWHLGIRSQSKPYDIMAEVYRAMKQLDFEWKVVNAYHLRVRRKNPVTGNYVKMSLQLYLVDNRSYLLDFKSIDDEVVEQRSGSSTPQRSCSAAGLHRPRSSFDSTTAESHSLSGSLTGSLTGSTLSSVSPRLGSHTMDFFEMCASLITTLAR

NCI-H1299 [7] = assay: Inhibition of oxidative phosphorylation in human NCI-H1299 cells assessed as decrease in maximal respiration at 10 to 20 uM pretreated for 12 hrs in presence of glucose/2-DG and oligomycin by […]; assay type: functional, cell-based; details: dose microM 10-20, time 12.0 hrs
In short: (§3)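 H1299 cells, 10,000 per well, exposed to 10 or 20 µM or PBS for 12 h, then Seahorse XF96. Glycolysis stress: glucose 10 mM, oligomycin 1 µM, 2-DG 50 mM (ECAR). Mito stress: oligomycin 1 µM, FCCP 1 µM, rotenone/antimycin A 0.5 µM (OCR). Normalised to cell number; triplicates, mean ± s.d.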

[8] = […] xenografted with human NCI-H1299 cells assessed as kidney histology at 100 mg/kg, ip qd upto 8 days by haematoxylin and eosin staining-based light microscopic analysis; assay type: organism-based; details: in vivo, 192 h, time <=8 day
In short: (§4)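 Nude mice (male, 4–6 weeks) given 5×10^6 H1299 cells in PBS subcutaneously at both flanks; at ~200 mm³ randomised to vehicle or 100 mg/kg i.p. once daily; volume (L×W×W)×π/6, body weight tracked; terminal tumour weights, Ki67 IHC on tumours, H&E of kidney and liver; mean ± s.e.m., unpaired t-test.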

NCI-H1299 [9] = assay: Inhibition of anaerobic glycolysis in human NCI-H1299 cells assessed as decrease in glycolytic capacity pretreated for 12 hrs in presence of glucose/2-DG and oligomycin by […] assay; assay type: functional, cell-based; in short: as §3
[10] = AUC (0 to infinity) in ICR mouse at 100 mg/kg, ip measured upto 24 hrs by LC-MS analysis; assay type: ADME, organism-based; parameters: route intraperitoneal, dose 100 mg/kg, time <=24; details: in vivo; in short: as §2
[11] = Toxicity in nude mouse xenografted with human NCI-H1299 cells assessed as kidney and liver histology at 100 mg/kg, ip qd upto 8 days by haematoxylin and eosin staining-based light microscopic analysis; details: in vivo, 192 h
NCI-H1299 [12] = assay: Reduction in lactate production in human H1299 cells at 10 to 20 uM incubated for 24 hrs colorimetry based lactate assay; assay type: functional, cell-based; details: dose microM 10-20
In short: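 Cells grown overnight at 37 °C; at 50% confluence switched to phenol red-free, serum-free RPMI for 1 h at 37 °C; medium lactate measured colorimetrically with a kit, normalised to microscope cell counts.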

[13] = AUC (0 to 24 hrs) in ICR mouse at 100 mg/kg, ip measured upto 24 hrs by LC-MS analysis; assay type: ADME, organism-based; parameters: route intraperitoneal, dose 100 mg/kg, time <=24; details: in vivo; in short: as §2
[14] = Half life in ICR mouse at 100 mg/kg, ip measured upto 24 hrs by LC-MS analysis; assay type: ADME, organism-based; details: in vivo; in short: as §2
NCI-H1299 [15] = assay: Inhibition of anaerobic glycolysis in human NCI-H1299 cells assessed as decrease in glycolytic reserve pretreated for 12 hrs in presence of glucose/2-DG and oligomycin by […]; assay type: functional, cell-based; in short: as §3
[16] = Apparent oral volume of distribution in ICR mouse at 100 mg/kg, ip measured upto 24 hrs by LC-MS analysis; assay type: ADME, organism-based; details: in vivo; in short: as §2
NCI-H1299 [17] = assay: Antitumor activity against human NCI-H1299 cells xenografted in nude mouse assessed as tumor volume at 100 mg/kg,qd ip measured upto 8 days relative to control; details: time day <=8
NCI-H1299 [18] = assay: Inhibition of glucose metabolism in human H1299 cells assessed as reduction in ATP level at 10 to 20 uM; assay type: functional, cell-based; details: dose microM 10-20
NCI-H1299 [19] = assay: Inhibition of oxidative phosphorylation in human NCI-H1299 cells assessed as decrease in spare capacity at 10 to 20 uM pretreated for 12 hrs in presence of glucose/2-DG and oligomycin by […]; assay type: functional, cell-based; details: dose microM 10-20, time 12.0 hrs; in short: as §3
NCI-H1299 [20] = assay: Antitumor activity against human NCI-H1299 cells xenografted in ICR mouse assessed as tumor weight at 100 mg/kg,qd ip upto 8 days relative to control; assay type: functional, organism-based; details: nude, time day <=8, in the assay text read “nude mouse” for “ICR mouse”; in short: as §4
NCI-H1299 [21] = assay: Inhibition of anaerobic glycolysis in human NCI-H1299 cells assessed as decrease in glycolysis rate pretreated for 12 hrs in presence of glucose/2-DG and oligomycin by […]; assay type: functional, cell-based; in short: as §3
[22] = Tmax in ICR mouse at 100 mg/kg, ip measured upto 24 hrs by LC-MS analysis; assay type: ADME, organism-based; details: in vivo; in short: as §2
NCI-H1299 [23] = assay: Inhibition of oxidative phosphorylation in human NCI-H1299 cells assessed as decrease in basal respiration at 10 to 20 uM pretreated for 12 hrs in presence of glucose/2-DG and oligomycin by […] assay; assay type: functional, cell-based; details: dose microM 10-20, time 12.0 hrs; in short: as §3
NCI-H1299 [24] = assay: Induction of ROS production in human H1299 cells using carboxy-H2DCFDA at 10 to 20 uM incubated for 24 hrs by FACS analysis; assay type: functional, cell-based; details: dose microM 10-20
In short: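 H1299 cells, 2×10^5 per well, loaded 24 h after seeding with 12.5 µM carboxy-H2DCFDA for 60 min after PBS wash; harvested and analysed by flow cytometry, excitation 490/emission 530 nm.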

NCI-H1299 [25] = assay: Inhibition of oxidative phosphorylation in human NCI-H1299 cells assessed as decrease in oxygen consumption rate at 10 to 20 uM pretreated for 80 mins in presence of glucose/2-DG and oligomycin by seahorse XF24 extracellular flux analyzer assay; assay type: functional, cell-based; details: dose microM 10-20, time 80.0 min
[26] = Cmax in ICR mouse at 100 mg/kg, ip measured upto 24 hrs by LC-MS analysis; assay type: ADME, organism-based; parameters: route intraperitoneal, dose 100 mg/kg, time <=24; details: in vivo; in short: as §2

- IC50 (PC-9): 18.1 µM
- IC50 (A549): 50.5 µM
- IC50 (NCI-H1299 [1]): 7.7 µM
- IC50 [2]: 1.29 µM
SMILES: O=C1c2ccccc2C(=O)c2c1cc(NS(=O)(=O)c1cccc3ccccc13)c(O)c2O

- IC50 (NCI-H1299 [1]): 47.6 µM
- IC50 [2]: 2.05 µM
SMILES: O=C1c2ccccc2C(=O)c2c1cc(NS(=O)(=O)c1cccc3cccnc13)c(O)c2O

- IC50 (PC-9): 3 µM
- IC50 (A549): 6.3 µM
- IC50 (NCI-H1299 [1]): 10 µM
- IC50 [2]: 0.33 µM
SMILES: O=C1c2ccccc2C(=O)c2c1cc(NS(=O)(=O)c1ccc(N3CCCCC3)cc1)c(O)c2O

- IC50 (NCI-H1299 [1]): 22.6 µM
- IC50 [2]: 0.63 µM
SMILES: O=C1c2ccccc2C(=O)c2c1cc(NS(=O)(=O)c1ccc(F)c(C(F)(F)F)c1)c(O)c2O

- IC50 (NCI-H1299 [1]): 27.3 µM
- IC50 [2]: 0.48 µM
SMILES: COc1cccc(S(=O)(=O)Nc2cc3c(c(O)c2O)C(=O)c2ccccc2C3=O)c1

- IC50 (PC-9): 11.5 µM
- IC50 (A549): 11.2 µM
- IC50 (NCI-H1299 [1]): 4.6 µM
- IC50 [2]: 0.097 µM
SMILES: O=C1c2ccccc2C(=O)c2c1cc(NS(=O)(=O)c1ccc(C3CCCCC3)cc1)c(O)c2O

- CL/F [4]: 0.193 mL/min
- IC50 (PC-9): 4.8 µM
- Activity [6]: Active
- IC50 (A549): 10.3 µM
- AUC(0-inf) [10]: 245 µg·h/mL
- AUC(0-t) [13]: 239 µg·h/mL
- half-life [14]: 4.28 h
- IC50 (NCI-H1299 [1]): 6.4 µM
- Vd/F [16]: 71.64 mL
- IC50 [2]: 0.25 µM
- Tmax [22]: 0.25 h
- Cmax [26]: 131 µg/mL
SMILES: O=C1c2ccccc2C(=O)c2c1cc(NS(=O)(=O)c1ccc(-c3ccccc3)cc1)c(O)c2O
- Activity [3]: Non-Toxic
- inhibition (NCI-H1299 [5]): Dose-dependent effect
- inhibition (NCI-H1299 [7]): Active
- Activity [8]: Non-Toxic
- inhibition (NCI-H1299 [9]): Dose-dependent effect
- Activity [11]: Non-Toxic
- Activity (NCI-H1299 [12]): Active
- inhibition (NCI-H1299 [15]): Dose-dependent effect
- Activity (NCI-H1299 [17]): Active
- inhibition (NCI-H1299 [18]): Active
- inhibition (NCI-H1299 [19]): Active
- Activity (NCI-H1299 [20]): Active
- inhibition (NCI-H1299 [21]): Dose-dependent effect
- inhibition (NCI-H1299 [23]): Active
- Activity (NCI-H1299 [24]): Active
- inhibition (NCI-H1299 [25]): Active

The next lines start with the compound.

SMILES: CS(=O)(=O)Nc1cc2c(c(O)c1O)C(=O)c1ccccc1C2=O
- IC50 (NCI-H1299 [1]): 28.5 µM
- IC50 [2]: 5.37 µM

SMILES: O=C1c2ccccc2C(=O)c2c1cc(NS(=O)(=O)c1ccc(-c3ccc(F)cc3)cc1)c(O)c2O
- IC50 (PC-9): 5.4 µM
- IC50 (A549): 12 µM
- IC50 (NCI-H1299 [1]): 6.2 µM
- IC50 [2]: 0.26 µM

SMILES: O=C1c2ccccc2C(=O)c2c1cc(NS(=O)(=O)c1ccccc1)c(O)c2O
- IC50 (NCI-H1299 [1]): 21.3 µM
- IC50 [2]: 1.5 µM

SMILES: O=C1c2ccccc2C(=O)c2c1cc(NS(=O)(=O)c1ccc(-c3ccc(Cl)cc3)cc1)c(O)c2O
- IC50 (PC-9): 6.6 µM
- IC50 (A549): 6.8 µM
- IC50 (NCI-H1299 [1]): 6.3 µM
- IC50 [2]: 0.14 µM

SMILES: CC(C)(C)c1ccc(S(=O)(=O)Nc2cc3c(c(O)c2O)C(=O)c2ccccc2C3=O)cc1
- IC50 (PC-9): 9.5 µM
- IC50 (A549): 8.1 µM
- IC50 (NCI-H1299 [1]): 10.2 µM
- IC50 [2]: 0.49 µM

SMILES: O=C1c2ccccc2C(=O)c2c1cc(NS(=O)(=O)N1CCOCC1)c(O)c2O
- IC50 [2]: > 10 µM
